Bioassay records: PubChem, several laboratories
Yeast life ext – compounds extending yeast replicative lifespan, primary screen, S. cerevisiae, OD615; AID 775, 2007; hit rate 0.68% among 130,000; inhibition of the nicotinamide effect, % at 10 µM; S. cerevisiae growth with nicotinamide; deaD strain in restrictive glucose medium;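 active = inhibition above a set limit, placed 3 SD over the median of all compounds, cut at about 26% in these data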;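 note: 0% = nicotinamide-treated wells and 100% = cells grown without nicotinamide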
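Assay system: DeaD-strain S. cerevisiae. Medium: CSMM-D glucose medium, restrictive. Reagent: nicotinamide, 1.5 mM, co-present with compound. Compound: 10 µM single point, 0.25% DMSO. Schedule: culture preincubation 4 h, compound exposure 48 h, both 30 °C. Detection: absorbance at 615 nm.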
sdo1 growth – growth rescue of sdo1-depleted yeast, primary screen, S. cerevisiae, bone marrow failure model. S. cerevisiae sdo1-depleted JHY4D growth rescue, OD600 30 h; active compounds read high; pdr5 snq2 efflux-pump mutant strain. z-score at 10 µM. hit rate 0.21% among 140,000;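 active = z-score above 3 at both the 24 hr and the 30 hr optical density reads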;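 note: z-score against mean and SD of all compound wells on the same plate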
Yeast growth inh – growth inhibitors of yeast BB579 in restrictive medium, primary screen, yeast lifespan-shortening project, S. cerevisiae | hit rate 0.51% among 140,000 | inhibition, % at 10 µM | OD615, 48 h;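 active = inhibition above a set limit, 3 SD over the mean compound inhibition, cut at about 44% in these data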
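Test system: DeaD yeast strain BB579 / Buffer or medium: restrictive glucose-based CSMM-D medium / Doses: single 10 µM dose / Schedule: 4 h cell preincubation, 48 h compound exposure, 30 °C humidified / Technique: culture absorbance at 615 nm / Controls: amphotericin B positive control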
HMGR II inh – inhibitors of E. faecalis class II HMGR, primary screen, biochemical, Enterococcus faecalis | purified E. faecalis HMGR, NADPH absorbance 340 nm kinetic | inhibition, % at 10 µM | hit rate 0.41% among 190,000;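 active = inhibition above a set limit, the median over all tested compounds plus 3 SD, cut at about 9.5% in these data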;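 note: enzyme runs in reverse so mevalonate oxidation gives rising NADPH absorbance; 0% = complete reaction with DMSO and 100% = background rate lacking mevalonate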
An asterisk follows results filed as active; · = not tested or not shown. Sampled rows, rich in hits. Any-hit rate of the full collection: about 1.3%.

SMILES	Yeast life ext	sdo1 growth	Yeast growth inh	HMGR II inh
CC(C)(C)n1nc(-c2ccc(F)cc2)c2c(N)ncnc21	-6	-2.7	88*	-4
O=C(COC(=O)COc1ccc2ccccc2c1)NC1CCCc2ccccc21 (centres undefined)	0	-0.29	-34	-2
CCOC(=O)c1cc(CC)sc1/N=C/c1c(O)ccc2ccccc12	32*	-0.64	-6	-2
C=CCC1c2cccc(C(=O)O)c2C(=O)N1c1cccc(C)c1 (centres undefined)	-5	-0.33	62*	0
Cc1cc(C=O)c2c(c1)C=CC1(Oc3ccccc3C(=O)N1C)O2 (centres undefined)	·	-2.3	-64	19*
O=C(NC(NC(=S)Nc1ccccc1C(=O)O)C(Cl)(Cl)Cl)c1ccccc1 (centres undefined)	·	·	·	17*
Nc1nc(SCc2ccccc2Cl)ns1	·	-0.72	-40	13*
CC(C)(C)NC(=O)C(c1cccs1)N(Cc1cccs1)C(=O)c1ccc(CN2CCOCC2)o1 (centres undefined)	·	·	·	6
CCn1cnc2c(oc3ccccc32)c1=O	·	·	·	11*
COc1cccc(/C=C2\C(=O)N(c3cccc(C)c3)C(=O)c3ccccc32)c1	48*	-1.1	-10	-6
O=C(NC1CCCCC1)C(c1cccnc1)N(C(=O)CCl)c1cccc(Cl)c1 (centres undefined)	-2	-1.4	-23	-5
Cc1ccc(C(=O)NCCc2ccncc2)cc1	-21	1.5	-3	12*
CS(=O)(=O)N(CC(=O)Nc1ccccc1C(=O)N1CCCC1)c1ccc2c(c1)OCO2	·	·	·	-3
Cc1cc(C)c2c(NC(N)=S)n[nH]c2n1	·	·	·	8
O=C(CNC(=S)N(Cc1ccccc1)Cc1cccnc1)N1CCOCC1	·	·	·	-7
CCOC(=O)Cc1csc(NC(=O)COc2ccccc2)n1	-15	-1.2	-8	-8
CCOC(=O)C1(Cc2cccc(OC)c2)CCN(CC2CC=CCC2)CC1 (centres undefined)	·	·	·	-4
COc1cc(NC(=O)c2cccnc2SC)cc(OC)c1OC	·	·	·	13*
NC(=O)NC(=O)CSc1nc(C2CCCCC2)n(-c2ccccc2)n1	4	-0.64	-25	0
O=C(COC(=O)CCc1nc2ccccc2s1)NCc1ccco1	·	·	·	-2
COc1cccc(/C=N/NC(=O)CSc2ccccc2C)c1O	-4	-0.94	-62	-6
Cc1c(Br)c([N+](=O)[O-])nn1CC(=O)Nc1cccc2nonc12	·	·	·	-3
COc1ccc2nc(NC(=S)N(C)C)sc2c1	-11	-1.3	65*	-1
O=C(CSC1=NCCS1)N1CCN(c2ccc(Cl)cc2)CC1	-24	0.52	51*	-8
O=c1c(Cl)c(Cl)cnn1-c1ccccc1	40*	0.85	16	-7
SMILES	Yeast life ext	sdo1 growth	Yeast growth inh	HMGR II inh
Cc1[nH]nc2c1C(c1ccsc1)C1=C(CC(C)(C)CC1=O)N2 (centres undefined)	·	·	·	15*
CCCCNC(=O)/C(C#N)=C/c1cccnc1	46*	-0.64	-2	1
O=C(CSc1nnnn1-c1ccccc1)Nc1nsc(-c2ccccc2)n1	-9	-0.36	-27	-1
COc1ccc(-c2cc(-c3ccccc3O)[nH]n2)cc1	-13	-1.9	76*	0
OCCC1CN(Cc2cc3c(cc2Cl)OCO3)CCN1C1CCCC1 (centres undefined)	·	·	·	-2
Cc1n(-c2ccccc2)c2ccc(Cl)cc2[n+]1CCO	·	·	·	-2
C/C(=N/NC(=O)C1CC1(c1ccccc1)c1ccccc1)c1cccs1 (centres undefined)	5	-1.5	-42	2
CCCCCN1CSC(=S)N(Cc2ccccc2)C1	27*	-2.1	26	-3
COC(=O)c1sc2ncn(-n3c(C)ccc3C)c(=O)c2c1C	85*	-0.42	-73	0
CCc1ccc(NC(=O)C2C3/C=C\CCCCC32)cc1 (centres undefined)	11	-0.8	-37	0
COc1ccc(-c2[nH]ncc2-c2ccc(Cl)cc2)c(O)c1	-37	-2.4	73*	-11
Cc1cc(-c2ccccc2)nc(N(C)N)c1S(C)(=O)=O	·	·	·	11*
Cc1nnc(C)n1/N=C/c1cc(Br)cc(Br)c1O	-31	0.54	100*	-7
CCc1cccc(CC)c1NC(=O)COC(=O)C1(C)CC1(Cl)Cl (centres undefined)	·	·	·	3
Clc1ccc(-c2csc(Nc3ccccc3)[n+]2Cc2ccco2)c(Cl)c1	·	·	·	2
COc1ccc(C2=NN(c3nc(-c4ccccc4)c(CC(=O)O)s3)C(c3ccco3)C2)cc1 (centres undefined)	31*	-0.88	-13	-3
c1ccc2c(c1)C(=Nn1cnnc1)c1ccccc1-2	-19	1.1	54*	1
COc1ccc(C(=O)n2nnc3ccccc32)cc1OC	23	0.04	-57	-1
Cn1cnnc1SCC(=O)c1cc2ccccc2oc1=O	-5	0.62	-44	-1
COc1cc(NC2c3ncccc3C(=O)N2Cc2ccco2)cc(OC)c1OC (centres undefined)	·	·	·	2
CCCOC(=O)c1ccc(Oc2c(-c3ccc(OCC)cc3O)n[nH]c2C)cc1	-12	-0.77	-68	-1
COC(=O)c1ccccc1OCCOc1ccccc1C(=O)OC	-20	0.34	-43	4
Cc1cc(N/N=C/c2ccc(Cl)cc2Cl)nc(NCc2ccccc2)n1	-14	-1.5	99*	-7
CCN1CCCc2cc(CN(CCN3CCOCC3)C(=S)Nc3ccccc3C)ccc21	·	·	·	10*
CCCCNC(=O)CSc1nc2ccsc2c(=O)n1CCCC(=O)NCCc1ccc(S(N)(=O)=O)cc1	·	·	·	-1
SMILES	Yeast life ext	sdo1 growth	Yeast growth inh	HMGR II inh
CCOc1cc(/C=C2\C(=O)N(c3cccc(C(F)(F)F)c3)C(=O)c3ccccc32)ccc1O	10	-0.67	-25	0
CCN(Cc1ccccc1)C(=O)c1nn(-c2ccc(OC)cc2)c(=O)c2c1c1ccccc1n2C	·	·	·	-5
Cc1nnc(NC(=O)Cn2nc(C)c3ccccc3c2=O)s1	·	·	·	-3
c1ccc(-c2nnsc2-c2ncc[nH]2)cc1	·	·	·	1
O=C(O)/C=C/c1cnc2ccccc2c1	·	·	·	-4
COc1coc(C(O)CN)cc1=O (centres undefined)	-3	1.4	-42	-3
Cc1cc(C)nc(N/N=C2/CCCC/C2=C\c2ccccc2)n1	·	·	·	14*
